According to ChEMBL document CHEMBL1144656, “Synthesis and biological evaluation of nitric oxide-releasing derivatives of oleanolic acid as inhibitors of HepG2 cell apoptosis” (2007):
The source made the active and inactive calls. The rule behind the calls is not given here.

How the values were obtained:
Homo sapiens [1] = species on record: Homo sapiens; assay: Protective effect on anti-Fas induced apoptosis in human Hep3b p53-/- cells 0.1 uM by LDH assay; type: functional, cell-based
[2] = Production of nitric oxide by in vitro Griess assay; type: functional
In short: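 NO release estimated as nitrite by Griess reaction in vitro: chromophore formed for 10 min at 30 °C, absorbance at 540 nm, reported as ng/ml.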

Rattus norvegicus [3] = assay: Inhibition of CCl4-induced liver damage in rat at 128 mg/kg, po; type: functional, organism-based; parameters: dose 128 mg/kg
HepG2 [4] = assay: Inhibition of anti-Fas induced apoptosis in human HepG2 cells at 0.1 nM by LDH assay; type: functional, cell-based
In short: (§1)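 HepG2 cells, 10^4/well in triplicate, in phenol-red-free DMEM with 4% FCS and 2 µg/ml cycloheximide. Apoptosis induced with anti-Fas (CH-11 at 50 ng/ml or DX2 at 1.5 µg/ml) with or without test agent, 18 h at 37 °C, 5% CO2. Supernatant LDH activity read at O.D. 490/650. Untreated cells and 1% Triton X-100 served as 0% and 100% cytotoxicity references for % protection. Means of three independent experiments.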

Homo sapiens [5] = species on record: Homo sapiens; assay: Protective effect on anti-Fas induced apoptosis in human Hep3b p53-/- cells 0.1 nM by LDH assay; type: functional, cell-based
Rattus norvegicus [6] = assay: Inhibition of CCl4-induced hepatic fibrosis in rat at 128 mg/kg, po; type: functional, organism-based; parameters: dose 128 mg/kg
HepG2 [7] = assay: Inhibition of anti-Fas induced apoptosis in human HepG2 cells at 0.1 uM by LDH assay; type: functional, cell-based; in short: as §1
HepG2 [8] = assay: Inhibition of anti-Fas induced apoptosis in human HepG2 cells at 10 nM by LDH assay; type: functional, cell-based; in short: as §1
Homo sapiens [9] = species on record: Homo sapiens; assay: Protective effect on anti-Fas induced apoptosis in human Hep3b p53-/- cells 10 nM by LDH assay; type: functional, cell-based
HepG2 [10] = assay: Inhibition of anti-Fas induced apoptosis in human HepG2 cells at 1 nM by LDH assay; type: functional, cell-based; in short: as §1
Homo sapiens [11] = species on record: Homo sapiens; assay: Protective effect on anti-Fas induced apoptosis in human Hep3b p53-/- cells 1 nM by LDH assay; type: functional, cell-based
HepG2 [12] = assay: Protective effect on anti-Fas induced apoptosis in human HepG2 cells by LDH assay; type: functional; in short: as §1

## CC1(C)CC[C@]2(C(=O)Oc3ccc(/C=C/C(=O)OCCCCO[N+](=O)[O-])cc3)CC[C@]3(C)C(=CC[C@@H]4[C@@]5(C)CC[C@H](OC(=O)C(F)(F)F)C(C)(C)[C@@H]5CC[C@]43C)[C@@H]2C1
Homo sapiens [1]
  Activity: Active
[2]
  Activity: 20 ng/mL

## COc1cc(C(=O)OCCCCO[N+](=O)[O-])ccc1OC(=O)[C@]12CCC(C)(C)C[C@H]1C1=CC[C@@H]3[C@@]4(C)CC[C@H](OC(=O)C(F)(F)F)C(C)(C)[C@@H]4CC[C@@]3(C)[C@]1(C)CC2
[2]
  Activity: 28 ng/mL

## COc1cc(/C=C/C(=O)OCCCO[N+](=O)[O-])ccc1OC(=O)[C@]12CCC(C)(C)C[C@H]1C1=CC[C@@H]3[C@@]4(C)CC[C@H](OC(=O)C(F)(F)F)C(C)(C)[C@@H]4CC[C@@]3(C)[C@]1(C)CC2
Rattus norvegicus [3]
  Activity: Active
HepG2 [4]
  Activity: Active
Homo sapiens [5]
  Activity: Active
Rattus norvegicus [6]
  Activity: Active
[2]
  Activity: 12 ng/mL

## COc1cc(/C=C/C(=O)OCCCCCCO[N+](=O)[O-])ccc1OC(=O)[C@]12CCC(C)(C)C[C@H]1C1=CC[C@@H]3[C@@]4(C)CC[C@H](OC(=O)C(F)(F)F)C(C)(C)[C@@H]4CC[C@@]3(C)[C@]1(C)CC2
HepG2 [7]
  Activity: Active
Homo sapiens [1]
  Activity: Active
[2]
  Activity: 21 ng/mL

## CC1(C)CC[C@]2(C(=O)Oc3ccc(/C=C/C(=O)OCCCO[N+](=O)[O-])cc3)CC[C@]3(C)C(=CC[C@@H]4[C@@]5(C)CC[C@H](OC(=O)C(F)(F)F)C(C)(C)[C@@H]5CC[C@]43C)[C@@H]2C1
HepG2 [8]
  Activity: Active
Homo sapiens [9]
  Activity: Active
[2]
  Activity: 18 ng/mL

## COc1cc(/C=C/C(=O)OCCCCO[N+](=O)[O-])ccc1OC(=O)[C@]12CCC(C)(C)C[C@H]1C1=CC[C@@H]3[C@@]4(C)CC[C@H](OC(=O)C(F)(F)F)C(C)(C)[C@@H]4CC[C@@]3(C)[C@]1(C)CC2
HepG2 [10]
  Activity: Active
Homo sapiens [11]
  Activity: Active
[2]
  Activity: 12 ng/mL

## COc1cc(/C=C/C(=O)OCCCCO[N+](=O)[O-])ccc1OC(=O)CC[C@@H](C)[C@H]1CC[C@H]2[C@H]3C(CC[C@]12C)[C@@]1(C)CC[C@@H](O)C[C@H]1C[C@@H]3O (stereo partly drawn)
HepG2 [12]
  Activity: 33.4%
